Type in all cases: functional
Common to all, as to conditions: sc

Experiment [1] has as its system Rattus norvegicus. The experiment in a line: Dose to antagonise, when given subcutaneously to rats (in vivo) using quipazine antagonism test. In short, it runs like this:
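Rats got test compound 2 h before quipazine (15 μmol/kg sc). Each rat was observed singly in a perspex box, and head twitches were counted 30–40 min after quipazine. Inhibition was expressed as percent of a parallel control group. Four to eight rats per dose.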

Experiment [2] deals with Rattus norvegicus. Kind of experiment: Dose to antagonise, when given subcutaneously to 6-OH-DA-lesioned rats, using SK & F 38393 antagonism test.(in vivo). In short, it runs like this: (§1)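 Unilateral 6-OHDA-lesioned rats, tested 2–9 months after lesioning once stable contralateral circling was seen. Agonist was pergolide (0.05 μmol/kg sc) or SK&F 38393 (4.3 μmol/kg sc), given 2 h after the test compound. Inhibition was calculated as percent of each rat's own control circling response. Four to eight rats per dose.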

Experiment [3] has as its system Rattus norvegicus. The experiment in a line: Dose to antagonise, when given subcutaneously to rats (in vivo) using catalepsy test, maximum effect 1-6h. In short, it runs like this: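 Male Wistar rats (170–270 g) were scored hourly 1–6 h after dosing on a vertical wire grid. Catalepsy counted as present after at least 15-s immobility. The maximum effect over 1–6 h was taken. Eight to twelve animals per dose.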

Experiment [4] has as its system Rattus norvegicus. The experiment in a line: Dose to antagonise, when given subcutaneously to rats (in vivo) using inhibition of locomotor motility test. The method in brief:
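Locomotor activity of male Wistar rats was measured in photocell cages 2 h after test compound or saline. Four to eight animals per dose.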

For experiment [5], the system named is Rattus norvegicus. Kind of experiment: Dose to antagonise, when given subcutaneously to rats (in vivo) using flexor reflex St 587 antagonism test.
Experiment [6] relates to Rattus norvegicus. The experiment in a line: Dose to antagonise, when given subcutaneously to 6-OH-DA-lesioned rats, using pergolide antagonism test.(in vivo). The method in brief: as §1
A further experiment concerns Mus musculus. The experiment in a line: Dose to antagonise, when given subcutaneously to mice (in vivo) using methyl phenidate antagonism test. In short, it runs like this:
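Male NMRI mice (18–25 g) got test compound sc 2 h before methyl phenidate (222 μmol/kg sc). Mice were placed in pairs on corrugated cardboard in gnawing cages. Gnawing was judged 1 h later by inspecting the cardboard. Six to nine pairs per dose.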

Structures are written as SMILES.

As to `CN1CCN([C@H]2Cc3ccccc3Sc3ccc(Cl)cc32)CC1`, the ED50 with Rattus norvegicus [1] stood at 0.02 µmol/kg; in the experiment on Rattus norvegicus [2], 0.85 µmol/kg; with Rattus norvegicus [3], 0.65 µmol/kg; with Rattus norvegicus [4], 0.12 µmol/kg; in the experiment with Rattus norvegicus [5], 0.26 µmol/kg; in the experiment on Rattus norvegicus [6] it was 0.017 µmol/kg. For the same compound, in the experiment on Mus musculus, the 50% effect level (ED50) was put at a dose of 0.2 µmol/kg.

For the compound `CN1CCN(C2Cc3ccccc3Sc3ccc(Cl)cc32)CC1` (stereo unspecified) [CLOROTEPINE], the ED50 with Rattus norvegicus [1] was found to be 0.019 µmol/kg; in the experiment with Rattus norvegicus [2] it was 0.25 µmol/kg; in the experiment with Rattus norvegicus [3], 1.3 µmol/kg; in the experiment with Rattus norvegicus [4] it was 0.18 µmol/kg; with Rattus norvegicus [5], 0.064 µmol/kg; with Rattus norvegicus [6] it was 0.033 µmol/kg. The compound further came in with a median effective dose (ED50) with Mus musculus of 0.19 µmol/kg.

In the case of `CN1CCN([C@@H]2Cc3ccccc3Sc3ccc(Cl)cc32)CC1`, the 50% effective dose (ED50) with Rattus norvegicus [1] is 0.012 µmol/kg; with Rattus norvegicus [2], 1.9 µmol/kg; in the experiment with Rattus norvegicus [3], 24 µmol/kg; in the experiment with Rattus norvegicus [4], 0.46 µmol/kg; in the experiment with Rattus norvegicus [5] it was 0.095 µmol/kg; in the experiment with Rattus norvegicus [6] it was 0.31 µmol/kg. The ED50 in the experiment with Mus musculus came out at 3.8 µmol/kg.

The record behind these values is ChEMBL document CHEMBL1125929, “Octoclothepin enantiomers. A reinvestigation of their biochemical and pharmacological activity in relation to a new receptor-interaction model for dopamine D-2 receptor antagonists” (J Med Chem, 1991).
